Publication PMC3041204 (Diabetes Care, 2011)

Assays:
blood glucose = experiment: Postprandial glycemic response to a standardized liquid test meal; assay type: in vivo, patients with type 1 diabetes; details: first 4 h after study drug administration
Summary of the method: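 Single-blind crossover in adults with type 1 diabetes. Prandial insulin was withheld >8 h and basal insulin >12 h, and blood glucose was clamped to 100–120 mg/dL with IV glucose or insulin. After a 30-min baseline, staff gave an individually optimized SC abdominal insulin dose with or without hyaluronidase, then a liquid meal.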

[1] = assay type: in vivo, patients with type 1 diabetes; details: s.c., arithmetic mean; n = 21 (lispro), n = 16 (RHI); serum insulin RIA
[2] = Safety: adverse events, hypoglycemia; assay type: in vivo, patients with type 1 diabetes; details: for patients with hypoglycemia (adverse event): generally mild or occasionally moderate, safety population; for number of subjects administered glucose for the treatment of hypoglycemia: intravenous glucose (20%) at investigator's discretion when blood glucose <60 mg/dL or symptoms

Substance: insulin lispro
- total hyperglycemic excursions (area under the curve >140 mg/dL) (blood glucose): 526 min ⋅ mg^−1 ⋅ mL^−1
- fraction of insulin exposure >2 h after injection [1]: 22%
- fraction of total insulin exposure within the first hour following injection [1]: 39%
- patients with hypoglycemia (adverse event) [2]: 13 of 22
- number of subjects administered glucose for the treatment of hypoglycemia [2]: 6 of 21

Substance: regular human insulin [RHI]
- total hyperglycemic excursions (area under the curve >140 mg/dL) (blood glucose): 1,238 min ⋅ mg^−1 ⋅ mL^−1
- patients with hypoglycemia (adverse event) [2]: 16 of 21
- patients with mild injection-site erythema ([2]; in vivo): two
- number of subjects administered glucose for the treatment of hypoglycemia [2]: 12 of 21
